Our source for the yeast fitness values is the RNAGym collection of RNA variant scans (doi:10.1126/science.aae0568).

Fewer inactive variants are shown than the library holds.

B1: tRNA (parent)
chain: GUUCCGUUGGCGUAAUGGUAACGCGUCUCCCUCCUAAGGAGAAGACUGCGGGUUCGAGUCCCGUACGGAACG

Variants of B1 are the subject of the series. The series is described as follows: yeast fitness relative to wild type (ratio to wild type); higher = fitter; tRNA-Arg(CCU), competitive growth, 37 C, YPD. The method, boiled down:
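Variants of the tRNA-Arg(CCU) gene, chemically synthesised with a 3% per-site mutation rate at 69 sites, were placed at the native genomic locus in Saccharomyces cerevisiae. The pooled strains were competed in YPD at 37°C for 24 hours in six parallel replicates. Gene amplicons from the start population and from each end population were read by 100-nucleotide paired-end sequencing. Darwinian fitness relative to wild type came from changes in genotype frequencies; genotypes needed ≥ 100 starting reads, and estimates < 0.5 were set to 0.5.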
For C5U C11U A57U, the yeast fitness turned out to be 0.544.

As for A14U G48A A70U, the yeast fitness was 0.661.

Consider U16C A42C U53A, for which the yeast fitness was not above 0.5.

Regarding G9A U28C G38A G44A G51C G58C, the yeast fitness was not above 0.5.

Consider C22A C46G G52A, for which the yeast fitness was not above 0.5.

For the variant C49U A65C, the yeast fitness came to 0.935.

With C5A C22G C49G G68C, the yeast fitness is 0.578.

In the case of C33U A43U C49A G50C C61U C66U, the yeast fitness is not above 0.5.

As for G48A C60U A70U, the yeast fitness was 0.71.

On to U7C C11A G67U, for which the yeast fitness is not above 0.5.

G6C G12A C33U A65G A70G: the yeast fitness was not above 0.5.

In the case of G10A A21U C31A G39C C62G G68A, the yeast fitness was not above 0.5.

On to G18C G23A G25C A37G A65G, for which the yeast fitness is not above 0.5.

On to C5U C11A A45G, for which the yeast fitness is 0.537.

As for G38A C49U G51C, the yeast fitness is not above 0.5.

Take U8C C22U C34A: the yeast fitness stood at 0.952.

Consider A42C U47G, for which the yeast fitness is 0.607.

Regarding C4G G10C U35C G38U C46G, the yeast fitness was not above 0.5.

Regarding C22U A37U C49A C62U, the yeast fitness was determined as 0.598.

Consider U3C C4U A21G C46A, for which the yeast fitness was 0.628.

For the variant A20G A40G, the yeast fitness was 0.888.

As to G6C G51A, the yeast fitness was 0.791.

For U7A C46U U59C C62G A65U, the yeast fitness was not above 0.5.

On to A40U C49U C62A C66A, for which the yeast fitness was not above 0.5.

As for C4G A14C G25C A45U A57U, the yeast fitness came out at 0.55.

As to G17C A20C G52C, the yeast fitness is not above 0.5.

A43G A45C C46U: the yeast fitness is 0.578.

For G25C C66A, the yeast fitness amounted to 0.677.

As to A14G C34U, the yeast fitness came out at 0.62.

Regarding C11U A36U G58A G67C, the yeast fitness was not above 0.5.

For the variant U13C C49A, the yeast fitness is 0.795.

G12A U59C: the yeast fitness came out at 0.993.

Turning to A20G C34G U47C, the yeast fitness is not above 0.5.

As to C4U A21G C46A U64C, the yeast fitness was determined as 0.676.

On to U2C U16A A40G G48A, for which the yeast fitness was not above 0.5.

A65C C66U: the yeast fitness was 0.89.

In the case of A15C A43U A65G, the yeast fitness came out at 0.583.

Take G10C G63C: the yeast fitness was not above 0.5.

U19G A20U C30U G48A A70U: the yeast fitness is not above 0.5.

In the case of G44C U54C U64A G68A, the yeast fitness was not above 0.5.

Take U3C G10A G52A U54C G56A G58A: the yeast fitness is not above 0.5.

For A15U A36U, the yeast fitness was not above 0.5.

As to U8C C22G U54A U59A C61U, the yeast fitness was not above 0.5.

Turning to A20C C29G C62A, the yeast fitness was not above 0.5.

Turning to C24G C30A G44C U47C U59A A69C A70C, the yeast fitness was 0.884.

Turning to A21U A65G A70C, the yeast fitness was determined as 0.56.

Take C24G C33U A37U G67A: the yeast fitness was not above 0.5.

With C11U U35C G44A, the yeast fitness came to 0.727.

Turning to G6A C62G, the yeast fitness stood at 0.827.

As to C4G G10C G12A A36C U54G C60U A70G, the yeast fitness was determined as 0.615.

In the case of U28A A40U, the yeast fitness was 0.984.

G48C G50A: the yeast fitness is 0.651.

With G12C A42U, the yeast fitness came out at 0.698.

U3A C27A A69U: the yeast fitness stood at 0.627.

As to A14U C46G G63A, the yeast fitness came out at 0.53.

In the case of C33G A42G G52A C62A A70U, the yeast fitness amounted to 0.589.

Take C22U C31G A43U: the yeast fitness amounted to 0.612.

On to A15U U19C U47C A65G G68C, for which the yeast fitness was not above 0.5.

A40G G48A G63A: the yeast fitness amounted to 0.774.

G39C U47A G58A G63A: the yeast fitness is not above 0.5.

As to G58C U59C A70G, the yeast fitness is 0.706.

On to A14G A20C C33A A70G, for which the yeast fitness was not above 0.5.

As for G51A A57U A65U G68A A70U, the yeast fitness is not above 0.5.

For the variant A14C U16G A21G A70U, the yeast fitness is not above 0.5.

Turning to C34G U53G, the yeast fitness is not above 0.5.

Turning to C30U C34G G38C A65C, the yeast fitness was 0.537.

As for U7A G9C G17C, the yeast fitness was determined as 0.55.

For U3C C46G A69C, the yeast fitness worked out at 0.625.

For the variant U19A A21C G25C C31G C33U G67A, the yeast fitness is not above 0.5.

Regarding A21U C27A G50C G52C, the yeast fitness was not above 0.5.

As to C49A A69C, the yeast fitness was 0.709.

Regarding U2A C5A U16C C30A, the yeast fitness was not above 0.5.

With A20G C46U G63A, the yeast fitness is 0.82.

For A21U C27U G44A, the yeast fitness was not above 0.5.

On to C30A C61U A65U, for which the yeast fitness is not above 0.5.

Consider G58A C60U, for which the yeast fitness was 0.688.

Take C34U C55G: the yeast fitness was determined as 0.56.

As to C4A A20U G23A C66U, the yeast fitness is not above 0.5.

Regarding A36U A42C C55G C61G, the yeast fitness is not above 0.5.

Regarding A36G C55U G68C, the yeast fitness worked out at 0.594.

Consider G9A A65G G68C, for which the yeast fitness came out at 0.594.

Regarding G12A A15C C46G G58C C61A, the yeast fitness was not above 0.5.

On to A20C A37C C66U, for which the yeast fitness was not above 0.5.

As for G38A G58C, the yeast fitness worked out at 1.

As for U3C C29G C33A, the yeast fitness was not above 0.5.

In the case of C4A U7A C46U, the yeast fitness is not above 0.5.

On to A36U C62U, for which the yeast fitness stood at 0.645.

Take C11U G50A A69C: the yeast fitness came out at 0.522.

As for C24G C29G C33U, the yeast fitness is not above 0.5.

Turning to C11U A14G G51C A69U, the yeast fitness is not above 0.5.

As for U19C G38A, the yeast fitness is 1.01.

Take U13C U53C: the yeast fitness was determined as 0.727.

As for C22U C24G U35C G56C U64A, the yeast fitness was not above 0.5.

Take U8G G17A G56C: the yeast fitness was not above 0.5.

On to G6C U8C G23C C30A A42C G48C G52C, for which the yeast fitness is not above 0.5.

Turning to G17A C29U U35G A37C G38C A65C, the yeast fitness is not above 0.5.

Consider C24A U26G A43C U64C, for which the yeast fitness is not above 0.5.

Take C4G C5G A14G A43G: the yeast fitness is not above 0.5.

On to C33A G50A, for which the yeast fitness is 0.545.

U35C A45U C49A: the yeast fitness was 0.594.

Take U3C C5U G68A: the yeast fitness is not above 0.5.

As to C5G U35C C49G, the yeast fitness was not above 0.5.

Turning to A15G A21C A65U, the yeast fitness worked out at 0.641.

For A20C C55U G67A, the yeast fitness came out at 0.53.

In the case of G12A C24A C34A C49A G63U G67A, the yeast fitness was not above 0.5.

With U19C C30G, the yeast fitness was 0.645.

Turning to C29G A65U A70G, the yeast fitness is 0.506.

For the variant U47G C62U A65U, the yeast fitness was determined as 0.64.

In the case of G18C A21C C27U A37U, the yeast fitness was not above 0.5.

As for A57U A65C A69C, the yeast fitness was not above 0.5.

Regarding U3C G25A U59A, the yeast fitness turned out to be 0.642.

Turning to C22G C30G U47C A70U, the yeast fitness is not above 0.5.

For the variant U2G A43U, the yeast fitness is 0.996.

For U8G U26C C60U, the yeast fitness was not above 0.5.

On to A42U G50C U53A, for which the yeast fitness is not above 0.5.

Regarding G10A G25C, the yeast fitness was determined as 0.656.

C5U A70U: the yeast fitness turned out to be 0.98.

Take A15G A20G C49A C61U C62A G67C: the yeast fitness is not above 0.5.

In the case of C4G A40U C49A C55U, the yeast fitness is 0.515.

Regarding G9A C22G C31U A65C C66A, the yeast fitness is not above 0.5.

C11A A14G G25C C29G: the yeast fitness was not above 0.5.

As to G10C A14U U19A C22U C62A, the yeast fitness is not above 0.5.

For the variant G12A U16C C55G A65C, the yeast fitness was not above 0.5.

With U7G A14U, the yeast fitness came out at 0.675.

As to U7G C30U G38A C60U, the yeast fitness was found to be 0.582.

In the case of A14C A36U G38A A65C, the yeast fitness is not above 0.5.

In the case of U7G C33G G48C U64C, the yeast fitness turned out to be 0.531.

Consider C29U C49A G67C, for which the yeast fitness is not above 0.5.

As to U19C C31A G50U C62G G63A, the yeast fitness was not above 0.5.

A15G A42G G48A: the yeast fitness came to 0.774.

C22U A37C: the yeast fitness was 0.593.

Take C27U C34U G41C U47G: the yeast fitness was not above 0.5.

For the variant A15C C49G, the yeast fitness is 0.652.

With A43G C61U, the yeast fitness came out at 0.887.

Consider C5G A42U A70C, for which the yeast fitness is 0.681.

For the variant C27A G56C C66G, the yeast fitness is not above 0.5.

Regarding A20C C24U G44A C60G, the yeast fitness is not above 0.5.

For the variant U13A U53A C61U, the yeast fitness is not above 0.5.

Turning to A36C A40G C46U, the yeast fitness came to 0.569.

G41C G68A: the yeast fitness worked out at 0.883.

With C4U C31U C55G U59A, the yeast fitness turned out to be 0.546.

As for G9A A14C C22G A45C G51C U64C, the yeast fitness is not above 0.5.

As to C5U C22U C34U G41A A45G, the yeast fitness was not above 0.5.

Consider U8G C34G C55A C66U, for which the yeast fitness was not above 0.5.

For the variant C29G C34U U59C, the yeast fitness turned out to be 0.631.

In the case of A21U A36G C49A, the yeast fitness is not above 0.5.

Regarding A37C A45U, the yeast fitness was found to be 0.695.

Take A15C U16A A45U G48C C61U: the yeast fitness was not above 0.5.

With C55G A57U C62U, the yeast fitness was found to be 0.544.

For the variant U26C C46U, the yeast fitness came out at 0.928.

G9A U47C G48C U59A C66A A69C: the yeast fitness is not above 0.5.

C11U U16A U64A: the yeast fitness is 0.514.

On to C24G C30U C61G, for which the yeast fitness is not above 0.5.

For the variant C4A C22U C30A, the yeast fitness worked out at 0.504.

Regarding U3C G6C A14U G25A G38A U47A C60G, the yeast fitness was 0.558.

Turning to C4G C5G C29U G39C, the yeast fitness was not above 0.5.

Take A45U C60U G68A: the yeast fitness turned out to be 0.575.

In the case of G6C C22G C27G A45U A57G A70G, the yeast fitness was not above 0.5.

On to A15G C49U A69U, for which the yeast fitness amounted to 0.8.

With C34U U35C A40C, the yeast fitness was not above 0.5.

With A14U A43U U59A, the yeast fitness is not above 0.5.

Turning to U8C G12A C29G U47C, the yeast fitness is not above 0.5.

For the variant G12A A14U A21U U32G A37G A45G C55A, the yeast fitness is not above 0.5.

In the case of C4U C11U C34G A40C G51C, the yeast fitness is 0.534.

For the variant C5U C31G U59C, the yeast fitness turned out to be 0.913.

For the variant C33A A40U C55U C62U, the yeast fitness is not above 0.5.

Turning to G12A C24U A65U G68A, the yeast fitness is not above 0.5.
